Test results taken from ChEMBL document CHEMBL4513216, “Probing the Open Global Health Chemical Diversity Library for Multistage-Active Starting Points for Next-Generation Antimalarials” (ACS Infect Dis, 2020).

Experiment: Toxicity liver stage against HepG2, at 10uM
Type: cell-based
Parameters: test concentration 10 uM, cell line HepG2-A16-CD81EGFP
Details: human, HepG2-A16-CD81EGFP cells; read-out: INHIBITION
Summary of the method: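 Uninfected HepG2-A16-CD81EGFP cells, 3 × 10^3 per well, 1536-well, plated on prespotted compound at 10 μM final, parasite-free screening media added to match infected plates; puromycin 10 μM positive, DMSO 0.5% negative; run in parallel with 48 h PbLuc assay at 37 °C, 5% CO2; viability by CellTiter-Glo luminescence, normalized to controls.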

Row | SMILES | cytotoxicity at 10 µM [%]
1 | Cn1c(CN2CCOC[C@H]2c2nc(C(C)(C)C)co2)nc2ccccc21 | 4.78
2 | CS(=O)(=O)NC[C@H]1Cn2c(-c3ccc(F)cc3)cnc2CO1 | -7.47
3 | CCN1C(=O)C(C#N)=C(C)/C(=C/C2=Cc3ccccc3OC2)C1=O | -40.9
4 | CCc1cc(C(F)(F)F)c2c(C3CCN(C(=O)COC)CC3)noc2n1 | 14
5 | O=C(Cc1ccccn1)N1CCc2c(O)nc(-c3cnccn3)nc2C1 | -27
6 | OCC(CO)Nc1nc(C(F)F)nc2ccccc12 | 6.96
7 | COCCNc1ccccc1CNC(=O)NCc1cnc(C)s1 | 10.6
8 | CN(C)c1cc(CNCc2cccc3c2OCCO3)ccn1 | 3.57
9 | N#CC1(NC(=O)c2ccc(F)c(Br)c2)CCSC1 (centres undefined) | -7.08
10 | CC(C)c1noc(CCC(=O)N2CCSCC2)n1 | -2.99
11 | CCC(CC)c1nnc(NC(=O)N2CCCC(NC(C)=O)C2)s1 (centres undefined) | 5.9
12 | Cn1cc(C(=O)N2CCOc3ccccc32)ccc1=O | 13
13 | CCN(C(=O)COC)C(c1cccnc1)c1ccc2c(c1)CCO2 (centres undefined) | -12.4
14 | COCC1c2nnn(C)c2CCN1C(=O)CCc1cccc(OC)c1 (centres undefined) | -90.4
15 | COc1cc(F)ccc1CC(=O)N1CC[C@H]2C(=O)NCCO[C@H]2C1 | -108
16 | COCc1cnc2n1CCN(C(=O)c1oc3ccccc3c1C)C2C (centres undefined) | -104
17 | CCOCc1cnc2n1CCN(C(=O)c1cccc3c1OCCO3)C2C (centres undefined) | -98.2
18 | Cc1cnc(C(=O)N2CCN3C[C@H](OCc4cccnc4)C[C@H]3C2)cn1 | -59.7
19 | O=C(C1CCOC1)N1CCC2(CCN(Cc3nccs3)CC2)CC1 (centres undefined) | -73.3
20 | O=C(c1ccoc1)N1CC[C@@H]2O[C@@H](COCc3ccncc3)CC[C@@H]21 | -80.4
21 | Cc1nc2sccn2c1C(=O)N1CCc2c(nc(N(C)C)[nH]c2=O)C1 | 5.06
22 | CCCC(C)NC1CCN(c2ccc(-n3ccnc3C)cc2)CC1 (centres undefined) | -3.67

Row | SMILES | cytotoxicity at 10 µM [%]
23 | C=C(C)COc1cccc(C(=O)NC(C)c2nnn[nH]2)c1 (centres undefined) | -8.32
24 | COc1ccc(Cc2noc(-c3ccc(NC(C)CO)nc3)n2)cc1 (centres undefined) | -3.06
25 | O=C(CCN1CCCC1)N1CC[C@@H](c2ccc3ccccc3c2)[C@H](O)C1 | 2.97
26 | O=C(O)C1(Cc2ccc(Cl)cc2)CCN(c2ncccc2F)CC1 | -1.29
27 | Cc1nn(C)cc1-c1ccnc(N(C)Cc2ccoc2)n1 | 23.8
28 | O=C(O)C(c1ccc(Cl)c(F)c1)N1CCN(Cc2ccccn2)CC1 (centres undefined) | 8.09
29 | COc1ccc(C(C)C)cc1C1CC(=O)NCc2nc(N(C)C)sc21 (centres undefined) | -1.22
30 | O=C(Nc1ccccc1Cl)N1CCN(CC2CC2)[C@@H]2CS(=O)(=O)C[C@@H]21 | 2.72
31 | CN(C)CC1(O)CCCN(C(=O)Cc2ccc(Cl)c(Cl)c2)C1 (centres undefined) | 0.355
32 | Cn1ncc(NC(=O)Cn2ccc(-c3ccc(F)cc3)n2)n1 | 1.05
33 | CC(C)[C@H]1COC(=O)N1CC(=O)N1CCCN(C(=O)c2ccoc2)CC1 | 3.38
34 | O=c1[nH]c(NC2CCCC2)nc2nccc(-c3cccs3)c12 | -18.1
35 | CCn1cncc1CNc1ccc(-c2nc(CC(C)C)no2)cn1 | -9.07
36 | COc1cccc(COCC(O)CN2CC(n3cccn3)C2)c1 (centres undefined) | -8.52
37 | CS(=O)(=O)NCCCN1CCCCC1c1cc2ccccc2[nH]1 (centres undefined) | -10.6
38 | Cc1ccoc1C(=O)NC1CCN(Cc2cccc3c2OCCO3)CC1 | 1.18
39 | COCC(=O)N(C)Cc1nc(N2CCCC2)ncc1-c1ccncc1 | 12.3
40 | Fc1cccc(-c2nnn3c2COC(CNCc2ccsc2)C3)c1 (centres undefined) | -1.52
41 | CCn1cc2c(n1)CN(Cc1sccc1C)CC2COCC1CC1 (centres undefined) | -57.3
42 | COCCN1CCC(c2nc3ccc(N4CCCC4)cn3n2)CC1 | 11.8
43 | Cn1cc(N2C(=O)CC[C@@H]3[C@H]2CCN3C(=O)c2cscn2)cn1 | -81.5
44 | Cc1cccc(CNC2CC3(CCN(CCO)CC3)c3ccccc32)n1 (centres undefined) | -110
